# Measured values as given in ChEMBL document CHEMBL1125183, “3-Hydroxy-3-methylglutaryl-coenzyme a reductase inhibitors. 7. Modification of the hexahydronaphthalene moiety of simvastatin: 5-oxygenated and 5-oxa derivatives” (J Med Chem, 1991).
# Tests used:
# [1] = Relative potency with respect to compactin; assay type: ADME
# Canis familiaris [2] = assay: Inhibition of cholesterol synthesis in cholestyramine-primed dogs at 4 mg/kg per day dose in Dog 2; assay type: functional, Canis lupus familiaris
# Procedure, shortened: (§1)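 Male beagles were fed a low-cholesterol semisynthetic diet once daily, with 12 g cholestyramine per day in the diet. Pretreatment plasma cholesterol was established, then one dog per compound received 4 mg/kg mixed into the diet for 21 days and was then crossed over to the lovastatin control at the same dose for 2-3 weeks. Jugular blood was taken twice weekly. Plasma cholesterol was measured colorimetrically (Liebermann-Burchard) after extraction and saponification and reported as % change from the resin-treated state.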
# [3] = target: T1, 3-hydroxy-3-methylglutaryl-coenzyme A reductase (Rattus norvegicus, UniProt P51639); assay: In vitro ability to inhibit solubilized, partially purified, rat liver HMG-CoA reductase
# T1 sequence (P51639 whole entry): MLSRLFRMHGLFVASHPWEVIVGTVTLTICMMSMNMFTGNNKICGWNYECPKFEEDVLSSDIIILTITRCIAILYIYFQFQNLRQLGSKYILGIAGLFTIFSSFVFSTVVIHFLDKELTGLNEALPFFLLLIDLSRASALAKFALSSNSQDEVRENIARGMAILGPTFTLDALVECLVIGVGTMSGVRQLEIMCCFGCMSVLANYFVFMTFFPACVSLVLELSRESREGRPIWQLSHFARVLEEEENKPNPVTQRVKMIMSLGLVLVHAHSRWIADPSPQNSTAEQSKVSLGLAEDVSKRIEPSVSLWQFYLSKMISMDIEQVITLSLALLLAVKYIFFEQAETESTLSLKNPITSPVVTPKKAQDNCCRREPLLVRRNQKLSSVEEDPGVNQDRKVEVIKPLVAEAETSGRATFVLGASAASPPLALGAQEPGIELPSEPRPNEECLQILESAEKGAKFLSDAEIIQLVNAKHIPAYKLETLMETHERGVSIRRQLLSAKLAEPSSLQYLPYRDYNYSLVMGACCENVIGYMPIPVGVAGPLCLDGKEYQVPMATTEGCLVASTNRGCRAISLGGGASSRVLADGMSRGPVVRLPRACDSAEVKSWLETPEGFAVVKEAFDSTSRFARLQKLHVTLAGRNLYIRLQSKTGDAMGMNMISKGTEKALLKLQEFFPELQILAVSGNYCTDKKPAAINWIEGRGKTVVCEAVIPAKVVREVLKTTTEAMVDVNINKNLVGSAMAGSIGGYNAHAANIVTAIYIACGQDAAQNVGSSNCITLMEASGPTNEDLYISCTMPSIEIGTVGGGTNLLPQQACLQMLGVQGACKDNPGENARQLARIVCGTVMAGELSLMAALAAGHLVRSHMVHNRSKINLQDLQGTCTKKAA
# Procedure, shortened: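 Enzyme tested as the sodium salt of the dihydroxy carboxylate form, against solubilized, partially purified rat liver HMG-CoA reductase. Conditions follow a procedure the paper cites from earlier work.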
# Rattus norvegicus = species on record: Rattus norvegicus; assay: The compound was evaluated for acute inhibition of cholesterol synthesis in rat; percent change of [14C]cholesterol; assay type: functional
# Procedure, shortened: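 Rats received a single oral dose of 0.45 mg/kg. Synthesis of cholesterol from [14C]acetate was measured at a fixed time after dosing and reported as % change in [14C]cholesterol.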
# Canis familiaris [4] = assay: Inhibition of cholesterol synthesis in cholestyramine-primed dogs at 4 mg/kg per day dose in Dog-1; assay type: functional, Canis lupus familiaris; procedure, shortened: as §1
# Canis familiaris [5] = assay: Inhibition of cholesterol synthesis in cholestyramine-primed dogs at 4 mg/kg per day dose in Dog-2; assay type: functional, Canis lupus familiaris; procedure, shortened: as §1
# Canis familiaris [6] = assay: Inhibition of cholesterol synthesis in cholestyramine-primed dogs at 4 mg/kg per day dose in Dog-3:; assay type: functional, Canis lupus familiaris; procedure, shortened: as §1
# Canis familiaris [7] = assay: Inhibition of cholesterol synthesis in cholestyramine-primed dogs at 4 mg/kg per day dose in Dog-3; assay type: functional, Canis lupus familiaris; procedure, shortened: as §1
# Canis familiaris [8] = assay: Inhibition of cholesterol synthesis in cholestyramine-primed dogs at 4 mg/kg per day dose in Dog 1; assay type: functional, Canis lupus familiaris; procedure, shortened: as §1
SMILES,Relative potency [1],IC50 [3] [nM],Change (Rattus norvegicus) [%],also measured
CCC(C)(C)C(=O)O[C@H]1C[C@H](C)[C@@H](O)[C@@H]2CC[C@H](C)[C@H](CC[C@@H]3C[C@@H](O)CC(=O)O3)C12 (some centres not stated),61,48.6,-54,Change (Canis familiaris [2]): 34%
CCC(C)(C)C(=O)O[C@H]1C[C@@H](C)C(=O)[C@@H]2CC[C@H](C)[C@H](CC[C@@H]3C[C@@H](O)CC(=O)O3)C12 (some centres not stated),125,34,-56,
CC[C@H](C)C(=O)O[C@H]1C[C@@H](C)C=C2C=C[C@H](C)[C@H](CC[C@@H]3C[C@@H](O)CC(=O)O3)C21 (some centres not stated),,,,Change (Canis familiaris [4]): 25%; Change (Canis familiaris [5]): 38%; Change (Canis familiaris [6]): 25%
CCC(C)(C)C(=O)O[C@H]1C[C@@H](C)[C@@H](OCCc2ccccc2)[C@@H]2CC[C@H](C)[C@H](CC[C@@H]3C[C@@H](O)CC(=O)O3)C12 (some centres not stated),300,6,-39,
C=C(C)C[C@H](OC(=O)C(C)(C)CC)C1[C@H](O)CC[C@H](C)[C@@H]1CC[C@@H]1C[C@@H](O)CC(=O)O1 (some centres not stated),0.9,1700,,
CCC(C)(C)C(=O)O[C@H]1C[C@@](C)(CSc2ccccc2)O[C@@H]2CC[C@H](C)[C@H](CC[C@@H]3C[C@@H](O)CC(=O)O3)C12 (some centres not stated),258,6.6,-34,
CCC(C)(C)C(=O)O[C@H]1C[C@@H](C)[C@@H](OC(=O)NCc2ccccc2)[C@@H]2CC[C@H](C)[C@H](CC[C@@H]3C[C@@H](O)CC(=O)O3)C12 (some centres not stated),360,5,-27,
CCC(C)(C)C(=O)O[C@H]1C[C@H](C)C(=O)[C@@H]2CC[C@H](C)[C@H](CC[C@@H]3C[C@@H](O)CC(=O)O3)C12 (some centres not stated),63,59,-68,
CCC(C)(C)C(=O)O[C@H]1C[C@H](C)[C@H](O)[C@@H]2CC[C@H](C)[C@H](CC[C@@H]3C[C@@H](O)CC(=O)O3)C12 (some centres not stated),11.1,269,,
CCC(C)(C)C(=O)O[C@H]1C[C@](C)(CSc2ccccc2)O[C@@H]2CC[C@H](C)[C@H](CC[C@@H]3C[C@@H](O)CC(=O)O3)C12 (some centres not stated),280,6,0,
CCC(C)(C)C(=O)O[C@H]1C[C@@H](C)[C@@H](O)[C@@H]2CC[C@H](C)[C@H](CC[C@@H]3C[C@@H](O)CC(=O)O3)C12 (some centres not stated),73,40.8,-37,Change (Canis familiaris [7]): 19%
CCC(C)(C)C(=O)O[C@H]1C[C@@H](C)CC2CC[C@H](C)[C@H](CC[C@@H]3C[C@@H](O)CC(=O)O3)C21 (some centres not stated),138,13,,
CCC(C)(C)C(=O)O[C@H]1C[C@@H](C)[C@@H](OC(=O)N(Cc2ccccc2)Cc2ccccc2)[C@@H]2CC[C@H](C)[C@H](CC[C@@H]3C[C@@H](O)CC(=O)O3)C12 (some centres not stated),94,16,-4,
CCC(C)(C)C(=O)O[C@H]1CC(C)(C)O[C@@H]2CC[C@H](C)[C@H](CC[C@@H]3C[C@@H](O)CC(=O)O3)C12 (some centres not stated),70,35,-67,Change (Canis familiaris [8]): 20%
CCC(C)(C)C(=O)O[C@H]1C[C@@H](C)[C@@H](OP(=O)(c2ccccc2)c2ccccc2)[C@@H]2CC[C@H](C)[C@H](CC[C@@H]3C[C@@H](O)CC(=O)O3)C12 (some centres not stated),300,6,-27,
CCC(C)(C)C(=O)O[C@@H](C[C@@H](C)CO)C1[C@H](O)CC[C@H](C)[C@@H]1CC[C@@H]1C[C@@H](O)CC(=O)O1 (some centres not stated),0.5,2800,,
